pIC50, pKi: −log10 of the molar value. Activity calls are given as the source filed them. The rule behind the calls is not given here.
Columns and labels:
[1] = Inhibition of Sporosarcina pasteurii CCM 2056 urease assessed as reduction in ammonia production using urea as substrate measured for 120 mins by phenol-hypochlorite method; details: read-out: Ki
[2] = test system: BALB/3T3; experiment: Cytotoxicity against mouse BALB/3T3 cells assessed as reduction in cell proliferation after 72 hrs by SRB assay; format: cell-based; details: balb/3t3, 72 h
Procedure, shortened: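 Mouse BALB/3T3 fibroblasts were scored by SRB assay, with cytotoxicity given as LC50 values.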

[3] = test system: Sporosarcina pasteurii; experiment: Time-dependent Sporosarcina pasteurii CCM 2056 urease assessed as reduction in ammonia production using urea as substrate by phenol-hypochlorite method
[4] = test system: Sporosarcina pasteurii; experiment: Competitive inhibition of Sporosarcina pasteurii CCM 2056 urease assessed as reduction in ammonia production preincubated with enzyme followed by addition of varying levels of urea as substrate measured for 120 mins by Lineweaver-Burk plot analysis
[5] = test system: Sporosarcina pasteurii; experiment: Reversible inhibition of Sporosarcina pasteurii CCM 2056 urease assessed as reduction in ammonia production by measuring recovery of enzyme activity at 10 times IC50 preincubated for 60 mins followed by 100-fold dilution in to PBS containing urea as substrate by Berthelot colorimetric assay relative to control; design: Activity: scale not given: the % may be the effect or the level left
[6] = Inhibition of Proteus mirabilis 543 urease at pH 5.5 assessed as reduction in ammonia production using urea as substrate measured after 15 mins by NaOH-hypochlorite method; details: read-out: IC50
Procedure, shortened: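 Intact Proteus mirabilis cells were tested at pH 5.5, matching physiological urine, with 5 mM urea. Inhibitors were added without preincubation, and IC50 was determined.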

[7] = Inhibition of Proteus mirabilis 543 urease at pH 5.5 assessed as reduction in ammonia production using urea as substrate preincubated for 120 mins followed by substrate addition measured after 15 mins by NaOH-hypochlorite method; details: read-out: IC50
Procedure, shortened: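 Intact Proteus mirabilis cells were preincubated with inhibitors in PBS for 2 h, then tested at pH 5.5, matching urine acidity, with 5 mM urea. IC50 was determined.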

[8] = Inhibition of Sporosarcina pasteurii CCM 2056 urease assessed as reduction in ammonia production by measuring initial state enzyme-inhibitor complex using urea as substrate measured for 120 mins by phenol-hypochlorite method; details: read-out: Ki
[9] = Inhibition of Sporosarcina pasteurii CCM 2056 urease assessed as reduction in ammonia production by measuring steady state enzyme-inhibitor complex using urea as substrate measured for 120 mins by phenol-hypochlorite method; details: read-out: Ki
[10] = Glutathione reactivity in pH 7.4 PBS measured after 6 to 36 hrs in presence of 1.375 mmol GSH by DTNB reagent based spectrophotometric method
Procedure, shortened: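 Glutathione served as a model reactive-thiol compound. Unreacted GSH was quantified spectrophotometrically by a modified Ellman method, and reaction progress was followed over time up to 36 h.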

[11] = target: T1, Papain (Carica papaya) (UniProt P00784); experiment: Inhibition of Carica papaya papain at 0.1 to 1 mM using BzArgOEt as substrate measured for 30 mins
T1 sequence (whole entry): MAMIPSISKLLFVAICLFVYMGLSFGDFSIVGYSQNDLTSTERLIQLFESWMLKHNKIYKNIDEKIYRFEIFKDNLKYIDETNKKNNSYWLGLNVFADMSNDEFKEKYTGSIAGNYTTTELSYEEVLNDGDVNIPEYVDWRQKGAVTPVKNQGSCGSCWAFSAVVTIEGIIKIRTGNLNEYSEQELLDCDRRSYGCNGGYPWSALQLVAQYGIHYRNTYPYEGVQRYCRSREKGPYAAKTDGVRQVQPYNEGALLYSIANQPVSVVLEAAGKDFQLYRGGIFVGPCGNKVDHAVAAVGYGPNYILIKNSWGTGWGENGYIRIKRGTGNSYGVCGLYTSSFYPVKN

[12] = test system: Proteus mirabilis; experiment: Inhibition of Proteus mirabilis 543 urease at pH 5.5 assessed as reduction in ammonia production using urea as substrate followed by substrate addition by NaOH-hypochlorite method; details: TDE = time-dependent effect
[13] = Glutathione reactivity after 36 hrs in presence of 10 mM GSH by 1H NMR analysis
[14] = target: T1, Papain (Carica papaya); experiment: Inhibition of Carica papaya papain at 0.1 to 0.25 mM using BzArgOEt as substrate measured for 30 mins

SMILES	pKi [1]	LC50 [2]	TDI [3]	mode of inhibition [4]	Activity [5]	pIC50 [6]	pIC50 [7]	pKi [8]	pKi [9]	K [10]	log K [10]	inhibition [11]	inhibition [12]	Drug metabolism [13]	inhibition [14]
O=C(O)C#CC(=O)O	7.37	Non-Toxic	Active	Active	10.9%	3.49	4.05	5.40	7.26	0.0073 M⁻¹ min⁻¹	-2.14	inactive	Tde		
O=C(O)/C=C/c1ccccc1 [CINNAMIC ACID]	4.67		Active	Active	40.3%	3.31	3.90	3.23	4.64	< 0.0001 M⁻¹ min⁻¹	> -4		Tde	Metabolite not detected	inactive
O=C(O)/C=C/C(=O)O [FUMARIC ACID]	4.44	Non-Toxic	Active	Active	39.7%	3.74	4.18	3.36	4.43	0.003 M⁻¹ min⁻¹	-2.52	inactive	Tde		

Source: ChEMBL document CHEMBL3997837, “Potent covalent inhibitors of bacterial urease identified by activity-reactivity profiling” (Bioorg Med Chem Lett, 2017)
